Data on 13 molecules can be found in article PMC6568325 (ACS chemical biology, 2018).

The Ki is a measure of affinity in units of concentration, obtained from inhibition or displacement. By Km is commonly meant the substrate concentration at which the rate is half of its maximum. As a reminder, the kcat is the number of substrate molecules converted per active site and unit of time at saturation. As a reminder, the IC50 is the concentration needed to halve the response being measured.

Test [1] addresses T1, CjMTAN (Campylobacter jejuni subsp. jejuni, UniProt Z9IB28FKP7). Nature of the test: CjMTAN inhibition by transition-state analogues. Format: biochemical. The following applies: for Ki: from initial rates, MTA 1 mM, 25 °C, pH 7.4.
Test [2] has as its target T1, CjMTAN. Briefly: CjMTAN substrate specificity, steady-state kinetics. It counts as biochemical. The conditions noted are these: 25 °C; for Km / kcat: substrate of CjMTAN, 50 mM Hepes-KOH pH 7.4; for h (Hill coefficient): substrate saturation, sigmoidal fit, pH 7.4. Put shortly:
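Recombinant N-terminally His6-tagged CjMTAN from strain 81-176, expressed in E. coli and Ni-NTA purified. Substrate varied from 1 to 100 µM, with stock concentrations set by A260. Reaction contained 1 U xanthine oxidase to convert released adenine to 2,8-dihydroxyadenine, read at 305 nm (15.5 mM–1 cm–1). Started with 50 nM enzyme and followed up to 5 min. Initial rates in duplicate or triplicate, fitted to Michaelis-Menten and/or allosteric sigmoidal equations.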

The subject of test [3] is C. jejuni. Nature of the test: C. jejuni growth IC50 on Mueller-Hinton agar. It counts as cell-based. The following applies: Campylobacter jejuni, 144 h, read-out: IC50 C. jejuni growth.
The subject of test [4] is C. jejuni. Nature of the test: C. jejuni growth IC50 in liquid culture media. Format: cell-based. The conditions noted are these: Campylobacter jejuni, 16.4 h, read-out: IC50 C. jejuni growth.

In test [1], `CSC[C@H]1N[C@@H](c2c[nH]c3c(N)ncnc23)[C@H](O)[C@@H]1O` [MTIA] registered a Ki of 32.3 ± 3.4 nM.

`Nc1ncnc2c(CN3CC(O)C(CSc4ccccc4)C3)c[nH]c12` (centres unmarked) [PhTDIA] returned a Ki in test [1] of 5.3 ± 0.3 nM. This Ki lies about 6.1-fold lower than the previous one.

On to `Nc1ncnc2c(CN3CC(O)C(CSc4ccc(Cl)cc4)C3)c[nH]c12` (centres unmarked) [pCPTDIA], for which, in test [1], affinity was put at a Ki of 4.8 ± 0.3 nM.

In test [1], 5′-deoxy-5′-Pro-DADMe-ImmA [PDIA] gave a Ki of 5.1 ± 0.6 nM.

In the case of `Nc1ncnc2c1ncn2[C@@H]1O[C@H](CO)[C@@H](O)[C@H]1O` [adenosine], in test [2], the Michaelis constant (Km) was found to be 7.5 ± 0.6 µM and the turnover number (kcat) stood at 0.30 ± 0.01 s⁻¹.

For the molecule `Nc1ncnc2c(CN3C[C@H](CO)[C@@H](O)C3)c[nH]c12` [DIA], the “fold difference in affinity between MTDIA and DIA” value in test [1] (MTDIA 2.9 nM vs DIA 2.7 μM) is on record as about 1000 fold. The same molecule displayed an inhibition constant Ki in test [1] of 2610 ± 332 nM.

For `C[C@H]1O[C@@H](n2cnc3c(N)ncnc32)[C@H](O)[C@@H]1O` [5′-deoxyadenosine], in test [2], the Michaelis-Menten constant (Km) stood at 21.4 ± 1.3 µM, the kcat was found to be 0.92 ± 0.02 s⁻¹ and the “h (Hill coefficient)” value was 1.8 ± 0.2.

The molecule `CSC[C@H]1O[C@@H](n2ccc3c(N)ncnc32)[C@H](O)[C@@H]1O` [MTT] showed an inhibition constant (Ki) in test [1] of 22100 ± 6080 nM.

Consider `Nc1ncnc2c1ncn2[C@@H]1O[C@H](CCC(=O)c2cccc(C(=O)O)c2)[C@@H](O)[C@H]1O` [6-amino-6-deoxyfutalosine], for which, in test [2], the Michaelis constant (Km) worked out at 3.5 ± 0.4 µM and the kcat is 0.27 ± 0.01 s⁻¹.

Take `Nc1ncnc2c1ncn2[C@@H]1O[C@H](CSCC[C@H](N)C(=O)O)[C@@H](O)[C@H]1O` [S-5′-Adenosyl-L-homocysteine, S-5′-adenosyl-L-homocysteine]: in test [2], the Michaelis constant (Km) came out at 12.2 ± 1.5 µM, the turnover number (kcat) worked out at 0.55 ± 0.03 s⁻¹ and the “h (Hill coefficient)” value was determined as 2.6 ± 0.7.

On to `CNC(C)C1CCC(N)C(OC2C(N)CC(N)C(OC3OCC(C)(O)C(NC)C3O)C2O)O1` (centres unmarked) [Gentamicin], for which the IC50 amounted to 390 ± 60 nM in test [3] and 2100 ± 100 nM in test [4].

As for `CCCCSC[C@H]1CN(Cc2c[nH]c3c(N)ncnc23)C[C@@H]1O` [BTDIA, BuS-DADMe-ImmA], the slow-onset inhibition result in test [1] (CjMTAN) was “slow-onset tight-binding inhibitors”. In test [1], this molecule had a Ki of 4.1 ± 1 nM.

As to 5′-methylthioadenosine, in test [2], the Km is 7.1 ± 0.7 µM and the catalytic constant (kcat) came out at 0.80 ± 0.02 s⁻¹.
